As usually defined, the MIC is the least concentration at which growth counts as inhibited. By IC50 is commonly meant the concentration needed to halve the response being measured. The term ED50 denotes the dose that gives a 50% effect, or the effect in half of the subjects.

The values below come from ChEMBL document CHEMBL4177542, “A New Combination of a Pleuromutilin Derivative and Doxycycline for Treatment of Multidrug-Resistant Acinetobacter baumannii” (J Med Chem, 2017).

≈ marks a conversion by molar mass, not a printed value.

Data set [1] deals with Acinetobacter baumannii. In words: Growth inhibition of Acinetobacter baumannii ATCC 19606 after 48 hrs by resazurin dye based microdilution method. Format: functional. In a few lines:
(§1)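 A. baumannii ATCC 19606 grown in tryptic soy broth, 37 °C with shaking, to mid-log (OD 0.5). Cultures treated with serial dilutions of inhibitor (DMSO stock 1 mg/100 μL), 48 h at 37 °C. Resazurin then added, 1 h at 37 °C with shaking. MIC is the lowest concentration staying blue; MBC is blue retained over 4 h, with CFU plating if needed (99.9% kill).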

Data set [2] deals with Acinetobacter baumannii. In words: Bactericidal activity against multidrug-resistant Acinetobacter baumannii ATCC BAA 18002 after 48 hrs by resazurin dye based broth microdilution method. It is filed as functional. The following applies: for MBC: read-out: MBC99.9. In outline: (§2)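 Broth microdilution in tryptic soy broth. Mid-log cultures (OD600 0.5) treated with serial dilutions from a DMSO stock (1 mg per 100 μL) for 48 h at 37 °C. Resazurin (stock 0.02%) then added for 1 h at 37 °C. MIC is the lowest concentration staying blue; MBC is blue retained over 4 h (99.9% kill), with CFU plating when needed.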

For data set [3], the system named is Acinetobacter baumannii. In words: Growth inhibition of multidrug-resistant Acinetobacter baumannii ATCC BAA 18002 after 48 hrs by resazurin dye based broth microdilution method. Format: functional. In a few lines: as §2
The test system of the next data set is Vero. Kind of data set: Cytotoxicity against African green monkey Vero cells after 72 hrs by MTT assay. It is filed as cell-based, Chlorocebus sabaeus. In a few lines: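 Vero (ATCC CCL-81) cells in Eagle's MEM with 10% FBS and penicillin-streptomycin, in 96-well plates. Serial dilutions from 0.78 to 200 μg/mL. Tunicamycin, colistin or tobramycin as controls on each plate. Viability by MTT, giving IC50.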
(Tetrazolium dyes change colour on reduction, which living cells bring about.)

Data set [4] concerns Acinetobacter baumannii. Kind of data set: Bactericidal activity against Acinetobacter baumannii ATCC 19606 after 48 hrs by resazurin dye based microdilution method. It is filed as functional. As to conditions: for MBC: ATCC 19606 = CIP 70.34 = JCM 6841, 48 h, read-out: MBC99.9. In outline:
as §1

The subject of data set [5] is Acinetobacter baumannii. Kind of data set: Potentiation of doxycycline-induced antimicrobial activity against Acinetobacter baumannii ATCC 19606 at 0.78 ug/ml in presence of 0.025 ug/ml doxycycline by microdilution broth checkerboard method. Format: functional, ATCC 19606 = CIP 70.34 = JCM 6841. In a few lines: (§3)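 A. baumannii ATCC 19606 in a broth microdilution checkerboard with doxycycline, 96 concentration combinations. ΣFIC = C_A/MIC_A + C_B/MIC_B, taken for wells at the growth/no-growth interface; ΣFIC <0.5 counts as synergy.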

In data set [6] the test system is Acinetobacter baumannii. In words: Potentiation of doxycycline-induced antimicrobial activity against Acinetobacter baumannii ATCC 19606 at 1.56 ug/ml in presence of 0.05 ug/ml doxycycline by microdilution broth checkerboard method. It is filed as functional, ATCC 19606 = CIP 70.34 = JCM 6841. In outline: as §3
Data set [7] in a line: Half life in Sprague-Dawley rat liver microsomes at 500 ng/ml by LC/MS analysis. Format: ADME, microsome. In a few lines:
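Pooled Sprague-Dawley rat liver microsomes at 1 mg/mL protein in 100 mM phosphate, pH 7.4. Compound at 500 ng/mL final; verapamil as positive control. Pre-equilibrated 5 min at 37 °C, then 1 mM NADPH added. Triplicate samples at 0, 5, 10, 20, 30, 45 and 60 min, quenched in 4 volumes of cold methanol, analysed by LC-MS.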

Data set [8] in a line: Solubility of the compound in water at 10 mg after 24 hrs by HPLC based shake flask method. It is filed as physicochemical.
The subject of data set [9] is Klebsiella pneumoniae. In words: Growth inhibition of Klebsiella pneumoniae ATCC 8047 after 48 hrs by resazurin dye based microdilution method. It is filed as functional. The following applies: ATCC 8047, 48 h. In outline:
as §2
(Resazurin is reduced to fluorescent resorufin, in cell work by metabolically active cells.)

Data set [10] has as its system Klebsiella pneumoniae. Kind of data set: Bactericidal activity against Klebsiella pneumoniae ATCC 8047 after 48 hrs by resazurin dye based microdilution method. Format: functional. The following applies: ATCC 8047, 48 h, read-out: MBC99.9. In outline:
as §2

The subject of data set [11] is Escherichia coli. Kind of data set: Growth inhibition of Escherichia coli ATCC 10798 after 48 hrs by resazurin dye based microdilution method. Format: functional. As to conditions: ATCC 10798, 48 h. In a few lines: as §2
For data set [12], the system named is Escherichia coli. In words: Bactericidal activity against Escherichia coli ATCC 10798 after 48 hrs by resazurin dye based microdilution method. Format: functional. As to conditions: ATCC 10798, 48 h, read-out: MBC99.9. In outline: as §2
Data set [13] relates to Pseudomonas aeruginosa. In words: Growth inhibition of Pseudomonas aeruginosa ATCC 27853 after 48 hrs by resazurin dye based microdilution method. It is filed as functional. As to conditions: ATCC 27853, 48 h. In outline: as §2
Data set [14] concerns Pseudomonas aeruginosa. In words: Bactericidal activity against Pseudomonas aeruginosa ATCC 27853 after 48 hrs by resazurin dye based microdilution method. As to conditions: ATCC 27853, 48 h, read-out: MBC99.9. It is filed as functional. In outline: as §2
Data set [15] has as its system Staphylococcus aureus. Kind of data set: Growth inhibition of Staphylococcus aureus ATCC 25923 after 48 hrs by resazurin dye based microdilution method. Format: functional. The following applies: ATCC 25923, 48 h. In outline: as §2
The subject of data set [16] is Staphylococcus aureus. In words: Bactericidal activity against Staphylococcus aureus ATCC 25923 after 48 hrs by resazurin dye based microdilution method. Format: functional. The following applies: ATCC 25923, 48 h, read-out: MBC99.9. In a few lines: as §2
Data set [17] deals with Acinetobacter baumannii. Kind of data set: Synergistic antibacterial activity against Acinetobacter baumannii ATCC 19606 infected in C57BL/6 mouse assessed as increase in survival rate at compound to doxycycline ratio of 35:1 administered ip as single dose measured for 5 days. It is filed as functional. As to conditions: ATCC 19606 = CIP 70.34 = JCM 6841, ip, 120 h. In outline:
(§4)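 C57BL/6 mice (n = 5 per group; 4 untreated controls) infected intraperitoneally with A. baumannii ATCC19606 grown at 37 °C and collected by centrifugation, at a dose giving 75% death. Single intraperitoneal dose (2 to 60 mg/kg) given 1 h after infection. Mice monitored for 5 days, with death as the end point; survival rate recorded.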

Data set [18] has as its system Acinetobacter baumannii. Kind of data set: Antibacterial activity against Acinetobacter baumannii ATCC 19606 infected in C57BL/6 mouse assessed as survival rate at 6 mg/kg, ip administered as single dose measured for 5 days (reference value: <20%). The following applies: ATCC 19606 = CIP 70.34 = JCM 6841, ip, 120 h. Format: functional. In outline:
as §4

The mark [19] stands for this setting: ATCC 19606 = CIP 70.34 = JCM 6841, 48 h.
The mark [20] stands for this setting: Chlorocebus sabaeus, Vero, 72 h, read-out: IC50.
The mark [21] stands for this setting: ATCC 19606 = CIP 70.34 = JCM 6841.

In the case of `C=C[C@]1(C)C[C@@H](OC(=O)CSC(C)(C)CNC(=O)[C@H](NC(=O)CN)C(C)C)[C@]2(C)[C@H](C)CC[C@]3(CC[C@@H](O)[C@H]32)[C@@H](C)[C@@H]1O`, the MIC against Acinetobacter baumannii [1] (setting [19]) came out at 3.13 µg/mL (≈ 5.02 µM); in the data set with Acinetobacter baumannii [3] (ATCC BAA 18002, 48 h), 3.13 µg/mL (≈ 5.02 µM). Besides, in the data set on Acinetobacter baumannii [2], the MBC was above 12.5 µg/mL.
Take `CCCCCCCCCCCCC/C=C/C(=O)N[C@H]1[C@H](O[C@H]2O[C@H](CO)[C@@H](O)[C@H](O)[C@H]2NC(C)=O)O[C@H](CC(O)[C@H]2O[C@@H](n3ccc(=O)[nH]c3=O)[C@H](O)[C@@H]2O)[C@H](O)[C@@H]1O` (stereo partly drawn): the IC50 with Vero (setting [20]) worked out at 0.2 µg/mL (≈ 0.237 µM).
For the molecule `C=C[C@]1(C)C[C@@H](OC(=O)CSC(C)(C)CNC(=O)[C@H](N)C(C)C)[C@]2(C)[C@H](C)CC[C@]3(CCC(=O)[C@H]32)[C@@H](C)[C@@H]1O` [VALNEMULIN], the minimum inhibitory concentration (MIC) was found to be 3.13 µg/mL (≈ 5.54 µM) in the data set with Acinetobacter baumannii [1] (setting [19]) and 6.25 µg/mL (≈ 11.1 µM) in the data set with Acinetobacter baumannii [3] (ATCC BAA 18002, 48 h). For the same molecule, the MBC in the data set with Acinetobacter baumannii [2] turned out to be 25 µg/mL (≈ 44.3 µM); in the data set on Acinetobacter baumannii [4], 12.5 µg/mL (≈ 22.1 µM). The “fractional inhibitory concentration index (FICI)” value in the data set on Acinetobacter baumannii [5] and with Acinetobacter baumannii [6] was 0.375 throughout. In data set [7], this molecule had a t1/2 of 34.8 s. For the same molecule, the IC50 in the data set on Vero (setting [20]) was determined as 14.9 µg/mL (≈ 26.4 µM). Moreover, the solubility entry in data set [8] is on record as “Soluble”.
Turning to COLISTIN [listing 1 of 2 here], the figures for the MIC against Acinetobacter baumannii [1] (setting [21]) and with Acinetobacter baumannii [3] were 3.13 µg/mL and above 12.5 µg/mL, respectively. The MBC99.9 was 25 µg/mL in the data set with Acinetobacter baumannii [2] and 6.25 µg/mL against Acinetobacter baumannii [4] (setting [21]).
Turning to `C=C[C@]1(C)C[C@@H](OC(=O)CSC(C)(C)CNC(=O)[C@H](NCCN)C(C)C)[C@]2(C)[C@H](C)CC[C@]3(CC[C@@H](O)[C@H]32)[C@@H](C)[C@@H]1O`, in the data set on Acinetobacter baumannii [2], the MBC was above 12.5 µg/mL. The same molecule returned an MIC with Acinetobacter baumannii [3] (ATCC BAA 18002, 48 h) of 3.15 µg/mL (≈ 5.16 µM).
Consider `C[C@H]1c2cccc(O)c2C(=O)C2=C(O)[C@]3(O)C(=O)C(C(N)=O)=C(O)[C@@H](N(C)C)[C@@H]3[C@@H](O)[C@@H]21.O` [DOXYCYCLINE], for which the MIC against Acinetobacter baumannii [1] (setting [19]) is 0.3 µg/mL; in the data set on Acinetobacter baumannii [3] (ATCC BAA 18002, 48 h), above 25 µg/mL; against Klebsiella pneumoniae [9], 0.25 µg/mL; with Escherichia coli [11], 3.13 µg/mL; with Pseudomonas aeruginosa [13], 12.5 µg/mL; against Staphylococcus aureus [15], 3.13 µg/mL. Also, the MBC in the data set with Acinetobacter baumannii [4] turned out to be 0.4 µg/mL; in the data set with Klebsiella pneumoniae [10], 0.78 µg/mL; in the data set with Escherichia coli [12], 6.25 µg/mL; in the data set with Pseudomonas aeruginosa [14], 25 µg/mL; in the data set with Staphylococcus aureus [16], 12.5 µg/mL. Moreover, in the data set on Acinetobacter baumannii [17], the 50% effective dose (ED50) is below 2 mg/kg.
With COLISTIN [listing 2 of 2 here], in the data set on Vero (vero), the IC50 is above 200 µg/mL.
On to `NC[C@H]1O[C@H](O[C@H]2[C@H](O)[C@@H](O[C@H]3O[C@H](CO)[C@@H](O)[C@H](N)[C@H]3O)[C@H](N)C[C@@H]2N)[C@H](N)C[C@@H]1O` [TOBRAMYCIN], for which the MIC is 6.25 µg/mL (≈ 13.4 µM) against Acinetobacter baumannii [1] (setting [19]) and above 25 µg/mL against Acinetobacter baumannii [3] (ATCC BAA 18002, 48 h). For the same molecule, the results for the MBC in the data set on Acinetobacter baumannii [2] and in the data set on Acinetobacter baumannii [4] were above 25 µg/mL and 12.5 µg/mL (≈ 26.7 µM), respectively. In the data set on Vero (setting [20]), the IC50 was above 200 µg/mL. Also, in the data set on Acinetobacter baumannii [18], the survival at 6 mg/kg amounted to 100%.
